Shown are actives, neighbours in structure and some others; about 1.5% of the full set was active somewhere.
SENP1 FRET inh – human SENP1 catalytic domain inhibitors, primary screen, biochemical, FRET, uHTS; recombinant SENP1 catalytic domain, CyPet-SUMO1-YPet FRET cleavage; 0.21% of 360,000 active; inhibition, % at 10 µM; Sentrin-specific protease 1 (Homo sapiens), Q9P0U3;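 active = inhibition at least 30% at 10 µM, raw YFP signal under a set limit, fluorescence ratio 0.5 to 1.5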;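 note: 0% = enzyme with DMSO and 100% = no enzyme wells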
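Assay system: hSENP1 catalytic domain, recombinant. Amount: SENP1 enzyme, 20 pM final. Schedule: 50 min reaction, RT, dark. Technique: FRET, CFP and YFP emission. Control set: no-enzyme wells low, DMSO-plus-enzyme wells high control.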
Myeloid diff 2 – induction of myeloid progenitor differentiation, primary screen, cell-based, flow cytometry, MLPCN library; ER-HoxA9 myeloid progenitors, lysozyme-GFP differentiation; 1% of 360,000 active; AID 624256, 2012; calls only at 10 µM;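 active = normalized GFP-positive differentiation at or above the plate's own cutoff, the solvent-only control mean plus 3 SD; inconclusive = no clear call, values can overlap the other calls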;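 note: cells exposed to compound for four days before flow analysis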
Platelet DG rel – inhibitors of platelet dense granule secretion, primary screen, cell-based, MLPCN, human platelets. human platelet-rich plasma, SFLLRN dense granule ATP release, luminescence. inhibition, %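 (compounds screened at 7.5 µM in platelet-rich plasma)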. 0.22% of 300,000 active;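 active = mean replicate score, as percent of positive control, at or above 50; inconclusive = mean below 50 but at least one replicate at or above 50; inactive = mean and every replicate below 50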
VLA-4 inh – inhibition in human VLA-4 binding assay, primary screen, VLA-4 allosteric modulator project, MLPCN library, flow cytometry, VLA-4 expressing cells; AID 2557, 2010; inhibition, % (about 7 µM as worked out from the volumes in the protocol); 0.2% of 330,000 active; ligand binding flow cytometry; Integrin alpha-4 (Homo sapiens), P13612; in the data active = inhibition above about 50%
Target sequence (P13612 whole entry, looked up): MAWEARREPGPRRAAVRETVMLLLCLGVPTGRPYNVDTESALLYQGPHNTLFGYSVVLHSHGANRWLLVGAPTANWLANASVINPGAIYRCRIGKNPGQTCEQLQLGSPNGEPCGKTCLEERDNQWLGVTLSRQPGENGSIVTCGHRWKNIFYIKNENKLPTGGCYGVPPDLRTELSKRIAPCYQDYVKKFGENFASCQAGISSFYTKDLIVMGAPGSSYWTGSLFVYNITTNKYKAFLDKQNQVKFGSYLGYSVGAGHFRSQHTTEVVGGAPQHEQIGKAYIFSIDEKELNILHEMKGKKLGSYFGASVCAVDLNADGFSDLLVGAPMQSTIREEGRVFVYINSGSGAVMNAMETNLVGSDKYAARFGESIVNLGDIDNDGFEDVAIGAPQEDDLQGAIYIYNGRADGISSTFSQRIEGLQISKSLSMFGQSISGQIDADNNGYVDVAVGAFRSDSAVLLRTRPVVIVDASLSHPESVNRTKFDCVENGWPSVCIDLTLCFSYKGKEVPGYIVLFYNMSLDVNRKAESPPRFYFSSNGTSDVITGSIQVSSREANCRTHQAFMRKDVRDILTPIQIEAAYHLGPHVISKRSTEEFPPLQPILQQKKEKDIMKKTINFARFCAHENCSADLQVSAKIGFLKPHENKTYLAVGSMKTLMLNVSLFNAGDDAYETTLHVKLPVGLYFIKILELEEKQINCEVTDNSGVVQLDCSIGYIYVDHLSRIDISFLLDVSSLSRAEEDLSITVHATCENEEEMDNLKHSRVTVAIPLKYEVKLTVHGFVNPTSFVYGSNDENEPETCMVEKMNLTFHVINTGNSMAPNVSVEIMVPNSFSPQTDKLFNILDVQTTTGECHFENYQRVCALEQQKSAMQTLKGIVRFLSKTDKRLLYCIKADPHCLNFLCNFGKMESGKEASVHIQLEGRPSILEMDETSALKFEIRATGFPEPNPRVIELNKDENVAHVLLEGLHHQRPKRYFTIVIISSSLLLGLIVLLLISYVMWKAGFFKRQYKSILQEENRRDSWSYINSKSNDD
Myeloid diff CP1 – inducers of myeloid progenitor differentiation, confirmation, cell-based, GFP/Mac1 flow cytometry, cherry pick 01; shares compounds with Myeloid diff 2; ER-HoxA9 myeloid progenitors, GFP/Mac1 double-positive flow; calls only; 2% of 2,300 active;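 active = share of green or green-and-red cells above 9 and 9% in run 1 or 4 and 3% in run 2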
GFP autofluor – counter-screen for myeloid differentiation promoters: compound fluorescence. shares compounds with Myeloid diff 2. ER-HoxA9 myeloid progenitors, no estrogen, GFP autofluorescence flow cytometry; vehicle wells 0%, positive control 100%. fluorescence response, % (test concentration not listed). 7.4% of 2,300 active. AID 651707;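 active = over 5% cells positive for green fluorescent reporter, or over 2% positive for both it and APC stain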;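 note: range taken on the double positive population between DMSO and positive control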
* hit, by the source's call; i = inactive; u = inconclusive; x = no result given; + = active, no number.

SMILES | SENP1 FRET inh | Myeloid diff 2 | Platelet DG rel | VLA-4 inh | Myeloid diff CP1 | GFP autofluor
COc1ccc(C(=O)COC(=O)c2cnc(C)cn2)cc1OC | 2 | i | x | -7 | i | 0
Cc1ccc(-c2cc(-c3ccccc3)[nH]c(=S)c2C#N)cc1 | -1 | i | -2 | 6 | x | x
COc1ccc2cc(C(=O)NCc3ccco3)c(=O)oc2c1 | -165 | i | 16 | 10 | x | x
COc1ccc(CCN(C)C(=S)NC(=O)c2ccc(F)cc2Cl)cc1OC | 2 | i | -4 | -5 | x | x
COc1cc(/C=C2\SC(=S)N(Nc3ncc(C(F)(F)F)cc3Cl)C2=O)ccc1O | -16 | i | 8 | i | x | x
O=C(NCC1CCCN1S(=O)(=O)c1cccs1)c1ccc(F)cc1 (stereo not given) | 0 | i | 11 | 2 | x | x
CCOc1ccc(C(=O)NNC(=O)CCNC(=O)c2ccc(Br)cc2)cc1OC | 2 | i | x | 0 | x | x
CC1CC(=O)C(C(C2=C(O)CC(C)CC2=O)c2ccccc2)=C(O)C1 (stereo not given) | -2 | i | x | x | x | x
N#CCc1nc2n(n1)Cc1ccccc1-2 | 4 | i | -3 | 10 | i | 0
Cc1ccc2nc(/C(C#N)=C/c3ccc(-c4ccccc4C(=O)O)o3)[nH]c2c1 | -24 | i | 5 | 14 | x | x
CC(C)(C)C(=O)Nc1nc2c(s1)CN(Cc1ccccc1)CC2 | -67 | i | -9 | -10 | i | 0
COc1cc(/C=N/NS(=O)(=O)c2ccc(C(C)(C)C)cc2)cc([N+](=O)[O-])c1O | 4 | i | 0 | 5 | x | x
Cc1cc(C(=O)COC(=O)Cc2n[nH]c(=O)c3ccccc23)c(C)n1-c1ccc2c(c1)OCO2 | -2 | + | -13 | -1 | i | 1
CC(C)n1cc(CN2CCC(C(=O)Nc3cccc(-c4cccc(Cl)c4)c3)CC2)cn1 | -3 | + | 6 | 9 | i | 0
COc1ccc(S(=O)(=O)N2CCN=C2SCc2cccc(F)c2)cc1 | 1 | i | -1 | -9 | x | x
Cn1c(=O)c2ccccc2n(Cc2ccccc2Cl)c1=O | 2 | i | 3 | -7 | i | 0
CN1OC[C@@H]2CN(C(=O)CCc3ccccc3)[C@H](c3cccc(Oc4ccccc4)c3)C[C@@H]21 | 2 | i | x | x | i | 1
O=C(NCc1cc(C(F)(F)F)ccc1Cl)c1cccc2c1C(=O)c1ccc(N3CCCCC3)cc1S2(=O)=O | -31 | u | x | -115 | x | x
CC(=O)Nc1ccc(NC(=O)C(C)OC(=O)CSCc2cccc(Cl)c2)cc1 (stereo not given) | 6 | i | 1 | 4 | x | x
COC(=O)COc1ccc(S(=O)(=O)Nc2ccc3c(c2)OCO3)cc1Cl | -1 | + | 12 | 6 | i | 0
CCOC(=O)C1CCN(C(=O)CCc2nnc3ccc(NCc4ccco4)nn23)CC1 | -3 | + | 70* | 20 | i | 1
CCOC(=O)c1ccc(NC(=O)COC)cc1 | 0 | i | 0 | 7 | x | x
O=C(NCCO)Nc1ccc(Cl)cc1 | 2 | i | 5 | 13 | x | x
Cc1coc(C)c1C(=O)Nc1ccc2ccccc2c1 | 0 | i | 1 | x | x | x
CC1(C)Cc2c(cnn2-c2ccc(F)cc2)C(NC(=O)C2=CC(=O)CC(C)(C)O2)C1 (stereo not given) | 1 | i | x | x | x | x
SMILES | SENP1 FRET inh | Myeloid diff 2 | Platelet DG rel | VLA-4 inh | Myeloid diff CP1 | GFP autofluor
COc1cccc(-c2c(C(=O)N/N=C(\C)COc3ccccc3)nnn2-c2nonc2N)c1 | 2 | i | -3 | 12 | x | x
Cc1cnc(NC(=O)CSc2ccccc2)s1 | -1 | + | 9 | 21 | i | 0
CC(C)Nc1nc(Cl)nc(Nc2ccccc2)n1 | -1 | i | 2 | 0 | x | x
Cc1cccc(Cn2c(NCCO)nc3c2c(=O)n(C)c(=O)n3C)c1 | 3 | + | 2 | -2 | i | 0
Cc1cc(=O)n2c3ccccc3n(CC(O)CN3CCCCC3)c2c1C#N (stereo not given) | -4 | + | -1 | 3 | i | 0
COc1ccc(C2=NOC(Cn3nc(-c4ccccc4)cc3C(=O)NCc3cccs3)C2)cc1 (stereo not given) | 2 | i | x | 6 | i | 0
Cn1c(=O)c2[nH]c(CCc3ccncc3)nc2n(C)c1=O | -148 | i | x | x | x | x
CCN1CCN(C(=O)C2CCN(C(=O)c3cc4sccc4n3CC)CC2)CC1 | 0 | i | 0 | -16 | x | x
N#C/C(=C\c1cccnc1)C(=O)NC1CCCCC1 | 2 | + | -6 | 2 | i | 1
COc1ccc(OCC(=O)OCCN2C(=O)c3ccccc3C2=O)cc1 | 1 | + | 15 | 9 | i | 0
O=C(Cn1c(=O)n(Cc2ccco2)c(=O)c2cc(Cl)ccc21)NCC1CCCO1 (stereo not given) | -1 | + | -1 | 8 | i | 0
CCCN1C(=O)c2cccc3c(N4CCCCC4)ccc(c23)C1=O | -22 | + | -17 | -282 | i | 1
CCOC(=O)c1cc(C(=O)OCC)c2cccc(C)n2c1=O | -19 | + | 0 | 10 | i | 0
COc1ccc(NC(=O)CCN2CC(C)OC(C)C2)c(OC)c1 (stereo not given) | 0 | + | 6 | -3 | i | 0
CSCC[C@H](NC(=O)C1CCN(S(=O)(=O)c2ccc(C)cc2)CC1)C(=O)NCC1CCCO1 (stereo not given in full) | 1 | i | -1 | 2 | x | x
Cc1ccc(C)c(N2CC(C(=O)O)CC2=O)c1 (stereo not given) | 1 | i | -7 | 3 | x | x
O=C(Nc1ccc(NC(=O)c2cccnc2Cl)cc1)c1cccc(Cl)c1 | 0 | i | 1 | 14 | x | x
CCOc1cc(/C=N/NC(N)=O)cc(Br)c1OCC(=O)Nc1cccc2ccccc12 | -7 | i | 6 | -8 | x | x
COc1ccc(NC(=S)NCC(c2ccco2)N2CCCC2)cc1 (stereo not given) | 2 | i | 0 | 24 | x | x
CCCCNC(=O)CCC(=O)Nc1ccc2nc(N3CCOCC3)cc(C)c2c1 | -1 | i | -3 | 8 | x | x
CCCN1CCC(NC(=O)CC2C(=O)NCCN2Cc2ccccc2C)CC1 (stereo not given) | -2 | i | -4 | 1 | x | x
ClCCn1cnc2c(SCc3ccccc3Cl)ncnc21 | -1 | i | x | x | i | 4
Cc1cc2c(c(CO)c1CCO)C(=O)[C@@H](C)[C@@H]2O | 1 | i | x | 3 | x | x
